Measured values as given in ChEMBL document CHEMBL5550111, “Design, synthesis and biological evaluation of aryloxy thiophosphoramidate triesters of anticancer nucleoside analogues” (Bioorg Med Chem, 2024).

Legend:
MIA PaCa-2 [1] = experiment: Cytotoxicity against human MIA PaCa-2 cells assessed as inhibition of cell viability incubated for 72 hrs by MTS assay; assay type: functional, cell-based; details: MIA PaCa-2, 72 h
Method in brief: (§1)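 Cells seeded at 0.5 to 100 × 10^3 per well the day before treatment, then exposed for 72 h to 9 serial concentrations (3.16-fold dilutions, top 198 μM), in duplicate. MTS added for a final 4 h at 37 °C and absorbance read. IC50 is the concentration giving 50% loss of viability. MI% is the maximum inhibition over the tested range.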

MIA PaCa-2 [2] = experiment: Cytotoxicity against human MIA PaCa-2 cells assessed as maximum inhibition of cell viability upto 198 uM incubated for 72 hrs by MTS assay relative to control; assay type: functional; details: up to 198 µM
Method in brief: (§2)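 Cells seeded at 0.5 to 100 × 10^3 per well the day before drug addition, then exposed to compound for 72 h. MTS added afterwards, with a further 4 h at 37 °C, and absorbance read. Tested in duplicate at 9 serial 3.16-fold dilutions, top concentration 198 μM. MI% is the maximum inhibition of viability across the tested range.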

RT112/84 [3] = experiment: Cytotoxicity against human RT112/84 cells assessed as inhibition of cell viability incubated for 72 hrs by MTS assay; assay type: functional, cell-based; details: RT112/84, 72 h; method in brief: as §1
RT112/84 [4] = experiment: Cytotoxicity against human RT112/84 cells assessed as maximum inhibition of cell viability upto 198 uM incubated for 72 hrs by MTS assay relative to control; assay type: functional; details: up to 198 µM; method in brief: as §2
HT-29 [5] = experiment: Cytotoxicity against human HT-29 cells assessed as inhibition of cell viability incubated for 72 hrs by MTS assay; assay type: functional, cell-based; details: HT-29, 72 h; method in brief: as §1
HT-29 [6] = experiment: Cytotoxicity against human HT-29 cells assessed as maximum inhibition of cell viability upto 198 uM incubated for 72 hrs by MTS assay relative to control; assay type: functional; details: up to 198 µM; method in brief: as §2
COLO 205 [7] = experiment: Cytotoxicity against human COLO 205 cells assessed as inhibition of cell viability incubated for 72 hrs by MTS assay; assay type: functional, cell-based; details: COLO 205, 72 h; method in brief: as §1
COLO 205 [8] = experiment: Cytotoxicity against human COLO 205 cells assessed as maximum inhibition of cell viability upto 198 uM incubated for 72 hrs by MTS assay relative to control; assay type: functional; details: up to 198 µM; method in brief: as §2
OVCAR-3 [9] = experiment: Cytotoxicity against human OVCAR-3 cells assessed as inhibition of cell viability incubated for 72 hrs by MTS assay; assay type: functional, cell-based; details: OVCAR-3, 72 h; method in brief: as §1
OVCAR-3 [10] = experiment: Cytotoxicity against human OVCAR-3 cells assessed as maximum inhibition of cell viability upto 198 uM incubated for 72 hrs by MTS assay relative to control; assay type: functional; details: up to 198 µM; method in brief: as §2
SK-MES-1 [11] = experiment: Cytotoxicity against human SK-MES-1 cells assessed as inhibition of cell viability incubated for 72 hrs by MTS assay; assay type: functional, cell-based; details: SK-MES-1, 72 h; method in brief: as §1
SK-MES-1 [12] = experiment: Cytotoxicity against human SK-MES-1 cells assessed as maximum inhibition of cell viability upto 198 uM incubated for 72 hrs by MTS assay relative to control; assay type: functional; details: up to 198 µM; method in brief: as §2
NCI-H1975 = experiment: Cytotoxicity against human NCI-H1975 cells assessed as maximum inhibition of cell viability upto 198 uM incubated for 72 hrs by MTS assay relative to control; assay type: functional; details: up to 198 µM; method in brief: as §2
HepG2 [13] = experiment: Cytotoxicity against human HepG2 cells assessed as inhibition of cell viability incubated for 72 hrs by MTS assay; assay type: functional, cell-based; details: HepG2, 72 h; method in brief: as §1
HepG2 [14] = experiment: Cytotoxicity against human HepG2 cells assessed as maximum inhibition of cell viability upto 198 uM incubated for 72 hrs by MTS assay relative to control; assay type: functional; details: up to 198 µM; method in brief: as §2
RPMI-8226 [15] = experiment: Cytotoxicity against human RPMI-8226 cells assessed as inhibition of cell viability incubated for 72 hrs by MTS assay; assay type: functional, cell-based; details: RPMI-8226, 72 h; method in brief: as §1
RPMI-8226 [16] = experiment: Cytotoxicity against human RPMI-8226 cells assessed as maximum inhibition of cell viability upto 198 uM incubated for 72 hrs by MTS assay relative to control; assay type: functional; details: up to 198 µM; method in brief: as §2
PANC-1 [17] = experiment: Cytotoxicity against human PANC-1 cells assessed as inhibition of cell viability incubated for 72 hrs by MTS assay; assay type: functional, cell-based; details: PANC-1, 72 h; method in brief: as §1
PANC-1 [18] = experiment: Cytotoxicity against human PANC-1 cells assessed as maximum inhibition of cell viability upto 198 uM incubated for 72 hrs by MTS assay relative to control; assay type: functional; details: up to 198 µM; method in brief: as §2
BXPC-3 [19] = experiment: Cytotoxicity against human BXPC-3 cells assessed as inhibition of cell viability incubated for 72 hrs by MTS assay; assay type: functional, cell-based; details: BXPC-3, 72 h; method in brief: as §1
BXPC-3 [20] = experiment: Cytotoxicity against human BXPC-3 cells assessed as maximum inhibition of cell viability upto 198 uM incubated for 72 hrs by MTS assay relative to control; assay type: functional; details: up to 198 µM; method in brief: as §2
[21] = Cytotoxicity against human T24/83 cells assessed as inhibition of cell viability incubated for 72 hrs by MTS assay; assay type: functional, cell-based; details: T24/83, 72 h; method in brief: as §1
PC-3 [22] = experiment: Cytotoxicity against human PC-3 cells assessed as inhibition of cell viability incubated for 72 hrs by MTS assay; assay type: functional, cell-based; details: PC-3, 72 h; method in brief: as §1
PC-3 [23] = experiment: Cytotoxicity against human PC-3 cells assessed as maximum inhibition of cell viability upto 198 uM incubated for 72 hrs by MTS assay relative to control; assay type: functional; details: up to 198 µM; method in brief: as §2
MDA-MB-231 [24] = experiment: Cytotoxicity against human MDA-MB-231 cells assessed as inhibition of cell viability incubated for 72 hrs by MTS assay; assay type: functional, cell-based; details: MDA-MB-231, 72 h; method in brief: as §1
MDA-MB-231 [25] = experiment: Cytotoxicity against human MDA-MB-231 cells assessed as maximum inhibition of cell viability upto 198 uM incubated for 72 hrs by MTS assay relative to control; assay type: functional; details: up to 198 µM; method in brief: as §2
A2780 [26] = experiment: Cytotoxicity against human A2780 cells assessed as inhibition of cell viability incubated for 72 hrs by MTS assay; assay type: functional, cell-based; details: A2780, 72 h; method in brief: as §1
A2780 [27] = experiment: Cytotoxicity against human A2780 cells assessed as maximum inhibition of cell viability upto 198 uM incubated for 72 hrs by MTS assay relative to control; assay type: functional; details: up to 198 µM; method in brief: as §2

Structure (SMILES): Nc1nc(=O)n([C@H]2C[C@H](O)[C@@H](CO)O2)cc1F
- IC50 (MIA PaCa-2 [1]): 300 nM
- Imax (MIA PaCa-2 [2]): 85%
- IC50 (RT112/84 [3]): 90 nM
- Imax (RT112/84 [4]): 67%
- IC50 (HT-29 [5]): 130 nM
- Imax (HT-29 [6]): 83%
- IC50 (COLO 205 [7]): 20 nM
- Imax (COLO 205 [8]): 88%
- IC50 (OVCAR-3 [9]): 740 nM
- Imax (OVCAR-3 [10]): 58%
- IC50 (SK-MES-1 [11]): 90 nM
- Imax (SK-MES-1 [12]): 67%
- Imax (NCI-H1975): 91%
- IC50 (HepG2 [13]): 53900 nM
- Imax (HepG2 [14]): 67%
- IC50 (RPMI-8226 [15]): 11800 nM
- Imax (RPMI-8226 [16]): 100%

Structure (SMILES): C[C@H](NP(=O)(OC[C@H]1O[C@@H](n2ccc(N)nc2=O)C(F)(F)[C@@H]1O)Oc1ccccc1)C(=O)OCc1ccccc1 (stereo partly drawn) [FOSGEMCITABINE PALABENAMIDE]
- IC50 (PANC-1 [17]): 3960 nM
- Imax (PANC-1 [18]): 45%
- IC50 (MIA PaCa-2 [1]): 120 nM
- Imax (MIA PaCa-2 [2]): 69%
- IC50 (BXPC-3 [19]): 330 nM
- Imax (BXPC-3 [20]): 64%
- IC50 (RT112/84 [3]): 110 nM
- Imax (RT112/84 [4]): 79%
- IC50 [21]: 50 nM
- IC50 (PC-3 [22]): 1090 nM
- Imax (PC-3 [23]): 65%
- IC50 (HT-29 [5]): 480 nM
- Imax (HT-29 [6]): 64%
- IC50 (COLO 205 [7]): 1820 nM
- Imax (COLO 205 [8]): 72%
- IC50 (MDA-MB-231 [24]): 1000 nM
- Imax (MDA-MB-231 [25]): 71%
- IC50 (A2780 [26]): 270 nM
- Imax (A2780 [27]): 76%
- IC50 (OVCAR-3 [9]): 119000 nM
- Imax (OVCAR-3 [10]): 16%
- IC50 (SK-MES-1 [11]): 110 nM
- Imax (SK-MES-1 [12]): 79%
- IC50 (HepG2 [13]): 1160 nM
- Imax (HepG2 [14]): 57%

Structure (SMILES): C[C@H](NP(=O)(OC[C@H]1O[C@@H](n2cc(F)c(=O)[nH]c2=O)C[C@@H]1O)Oc1cccc2ccccc12)C(=O)OCc1ccccc1 (stereo partly drawn) [FOSIFLOXURIDINE NAFALBENAMIDE]
- IC50 (MIA PaCa-2 [1]): 1470 nM
- Imax (MIA PaCa-2 [2]): 96%
- IC50 (RT112/84 [3]): 320 nM
- Imax (RT112/84 [4]): 77%
- IC50 (HT-29 [5]): 520 nM
- Imax (HT-29 [6]): 81%
- IC50 (COLO 205 [7]): 140 nM
- IC50 (OVCAR-3 [9]): 6910 nM
- Imax (OVCAR-3 [10]): 92%
- IC50 (SK-MES-1 [11]): 320 nM
- Imax (SK-MES-1 [12]): 77%
- Imax (NCI-H1975): 72%
- IC50 (HepG2 [13]): 24500 nM
- Imax (HepG2 [14]): 62%
- IC50 (RPMI-8226 [15]): 5900 nM
- Imax (RPMI-8226 [16]): 93%

Structure (SMILES): Nc1ccn([C@@H]2O[C@H](CO)[C@@H](O)C2(F)F)c(=O)n1 [GEMCITABINE]
- IC50 (PANC-1 [17]): 680 nM
- Imax (PANC-1 [18]): 43%
- IC50 (MIA PaCa-2 [1]): 40 nM
- Imax (MIA PaCa-2 [2]): 68%
- IC50 (BXPC-3 [19]): 1810 nM
- Imax (BXPC-3 [20]): 79%
- IC50 (RT112/84 [3]): 1220 nM
- Imax (RT112/84 [4]): 88%
- IC50 [21]: < 20 nM
- IC50 (PC-3 [22]): 460 nM
- Imax (PC-3 [23]): 61%
- IC50 (HT-29 [5]): 70 nM
- Imax (HT-29 [6]): 64%
- IC50 (COLO 205 [7]): 110 nM
- Imax (COLO 205 [8]): 86%
- IC50 (MDA-MB-231 [24]): 3700 nM
- Imax (MDA-MB-231 [25]): 74%
- IC50 (A2780 [26]): 320 nM
- Imax (A2780 [27]): 85%
- IC50 (OVCAR-3 [9]): 67200 nM
- Imax (OVCAR-3 [10]): 35%
- IC50 (SK-MES-1 [11]): 1220 nM
- Imax (SK-MES-1 [12]): 88%
- IC50 (HepG2 [13]): 16700 nM
- Imax (HepG2 [14]): 53%
